# KCC2 mod = modulates chloride dependent transport by human KCC2; B-score of Tl+ flux slope (higher = more flux/activation; lower = inhibition) at 10 µM; 190,000 compounds, 2.2% hits; AID 1456; Q9H2X9; KCC2 cells, thallium flux FluoZin-2 fluorescence;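 active means thallium flux slope and its plate-corrected score both differing from the plate sample mean at a set confidence after two filtering rounds, in either direction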;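 further: slope of fluorescence scaled to starting intensity during 10 to 20 s after thallium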
# Target sequence (Q9H2X9 whole entry, looked up): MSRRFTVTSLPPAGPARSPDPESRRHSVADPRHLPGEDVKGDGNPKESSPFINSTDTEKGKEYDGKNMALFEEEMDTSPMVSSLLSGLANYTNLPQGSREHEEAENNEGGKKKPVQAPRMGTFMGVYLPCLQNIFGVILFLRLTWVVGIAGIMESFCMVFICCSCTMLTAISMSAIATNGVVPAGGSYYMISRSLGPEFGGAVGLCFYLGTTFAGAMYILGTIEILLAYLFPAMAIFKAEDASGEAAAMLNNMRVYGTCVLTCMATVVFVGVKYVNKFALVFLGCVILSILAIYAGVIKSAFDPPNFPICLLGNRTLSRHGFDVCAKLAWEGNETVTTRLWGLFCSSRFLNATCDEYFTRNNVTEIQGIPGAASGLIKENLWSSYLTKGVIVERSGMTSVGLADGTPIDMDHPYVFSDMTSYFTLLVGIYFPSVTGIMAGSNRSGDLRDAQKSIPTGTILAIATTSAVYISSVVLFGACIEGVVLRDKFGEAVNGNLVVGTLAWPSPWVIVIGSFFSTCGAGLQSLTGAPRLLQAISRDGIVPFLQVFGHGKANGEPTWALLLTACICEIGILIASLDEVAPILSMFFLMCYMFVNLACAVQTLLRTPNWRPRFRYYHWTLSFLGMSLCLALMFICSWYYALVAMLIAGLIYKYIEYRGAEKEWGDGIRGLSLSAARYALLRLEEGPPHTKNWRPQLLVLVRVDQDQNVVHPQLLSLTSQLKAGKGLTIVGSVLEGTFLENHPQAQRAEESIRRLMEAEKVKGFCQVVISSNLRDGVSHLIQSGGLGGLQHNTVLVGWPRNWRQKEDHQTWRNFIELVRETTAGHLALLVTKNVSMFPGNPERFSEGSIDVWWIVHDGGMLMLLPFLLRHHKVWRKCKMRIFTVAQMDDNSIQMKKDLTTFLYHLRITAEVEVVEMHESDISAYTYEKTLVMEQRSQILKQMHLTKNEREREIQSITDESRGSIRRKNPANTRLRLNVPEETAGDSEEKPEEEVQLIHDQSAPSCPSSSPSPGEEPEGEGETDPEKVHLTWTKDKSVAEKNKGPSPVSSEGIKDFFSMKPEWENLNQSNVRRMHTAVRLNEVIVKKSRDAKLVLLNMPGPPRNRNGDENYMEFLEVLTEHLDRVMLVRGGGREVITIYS
# Mdm2 ligase inh = Mdm2 E3 ligase (human) inhibition. Q00987. 210,000 compounds, 0.11% hits. AID 1230. signal enhancement, % at 5 µM. cell-based MDM2 ubiquitination luciferase reporter, 2 h; 0 = plate control, 100 = twice control, blank-subtracted;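 active means signal enhancement of 30% or more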;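 further: luminescence tracks abundance of the self-degrading MDM2-luciferase fusion protein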
#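 Material: stable MDM2–luciferase fusion reporter cells / Quantity: 2000 cells/well / Dosing: single 5 µM compound dose, 0.2% final DMSO / Buffer or medium: DMEM / Schedule: 4 h cell settling then 2 h compound exposure, 37 °C / Detection: luminescence with SteadyLite reagent, 15 min at room temperature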
# m-calpain inh = inhibitors of pig calpain II | purified calpain II, fluorogenic peptide substrate, 30 min | inhibition, % at 16 µM | 220,000 compounds, 0.37% hits | AID 1236;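 active means inhibition above about 50%, limit read from the data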
# ROMK mod = modulators of human ROMK potassium channel; Tet-inducible ROMK, thallium flux fluorescence; actives lie on both sides; B-score at 10 µM; 130,000 compounds, 2% hits; AID 1918;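 active means signal ratio slope over the read window, or its plate-corrected B-score, at least 3 SD from the plate mean, either direction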;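 further: B-score of the F/F0 ratio slope over 7 to 12 s after thallium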
# Arbovirus inh = arbovirus infection inhibition. arbovirus infection cell-based antiviral screen. inhibition, % at 10 µM. 200,000 compounds, 0.37% hits. AID 1251; in the data active means inhibition above about 30%
# PKD1 inh = PKD1 (human) kinase inhibition | Q15139 | PKD1 kinase fluorescence polarization assay | inhibition, % (test concentration not listed) | 200,000 compounds, 0.056% hits | AID 797; in the data active means inhibition above about 50%
# ROMK hit retest = human ROMK channel modulation, retest confirmation | shares compounds with ROMK mod | ROMK thallium flux, fluorescence ratio; stronger effect = lower value | normalized thallium flux (F/F0 slope) at 10 µM | 3,000 compounds, 54% hits;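 active means Flux at 10 µM at least 3 SD below or above vehicle control mean in one or both replicates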
# * hit, by the source's call; ? = inconclusive; . = no result given. Only some compounds are listed: those with a hit (about 3.7% of all), similar ones and a draw of the others.
SMILES,KCC2 mod,Mdm2 ligase inh,m-calpain inh,ROMK mod,Arbovirus inh,PKD1 inh,ROMK hit retest
COCCNC(=O)CN1C(=O)COc2ccc(Cl)cc21,0.547,.,20.7,1.74,3.4,-5.5,0.0785
O=C(Nc1ccccc1)OCc1cncs1,0.341,-2.4,-22.9,0.671,3.4,2.5,.
CC(=O)C1=C(C)NC(=O)CC1c1ccc(F)cc1 (stereo unspecified),0.367,-22.1,7.5,-0.168,-0.4,-7.0,.
Cc1cc(C)nc(SCC(=O)c2cc3ccccc3oc2=O)n1,-0.26,-9.6,21.0,-4.05*,0.6,-7.3,0.0596*
Cc1nc2ncnn2c(C)c1CCC(=O)NCCCN1CCN(c2cccc(Cl)c2)CC1,0.0709,0.1,-11.1,.,-0.3,3.4,.
O=C(CSc1ccc(-c2ccccn2)nn1)Nc1nccs1,-2.71,-1.6,6.6,0.581,-0.8,0.2,.
O=C(Cc1ccc(-c2ccccc2)cc1)NCc1cccnc1,-2.73,5.8,-15.2,3.2*,-15.2,-4.3,0.0878
COc1ccc(NC(C)=O)cc1CNC(=O)COc1c(C)c(C)cc(C)c1C,-1.52,4.0,-8.3,-0.202,-5.8,-10.5,.
CCCCNC(=O)C1CCCN1C(=O)Nc1cccc(OC)c1 (stereo unspecified),0.718,-14.9,15.6,-0.196,0.5,-5.0,.
CCOC(=O)N1CCN(c2nc(-c3ccc(F)cc3)cs2)CC1,-0.0409,-29.3,11.4,-2.63*,27.6,-5.0,?
COc1ccc(C(=O)NCc2c(CC(C)C)oc(C)c2C(=O)O)cc1,-0.457,0.9,-23.3,.,-0.4,5.2,0.076
CCOc1ccccc1C(=O)NCC(=O)OCC(=O)NCCc1ccc(S(N)(=O)=O)cc1,2.21,-17.0,24.1,-2.78*,-0.8,4.3,0.0848
CC(C(=O)NC(C)(C)C)N1C(=O)c2cccc3cccc(c23)C1=O (stereo unspecified),0.317,-6.2,-36.5,-0.474,6.5,-0.4,.
CCOC(=O)c1cc(C#N)c(Oc2ccccc2OC)nc1-c1ccccc1,.,-31.8,15.1,.,-4.3,5.1,.
COC(=O)c1ccc2c(=O)n(Cc3ccc(C(=O)NCCCN4CCC(C)CC4)cc3)c(=S)[nH]c2c1,0.215,2.1,-49.0,0.559,-9.7,-0.6,.
Cn1cnc2cc(NC(=O)c3ccc(Cl)cc3)ccc21,-0.0501,-21.0,12.9,.,-0.4,-10.5,0.0819
CCN(CC)C(=O)CSc1nc2sc(C)c(C)c2c(=O)[nH]1,-1.03,-12.6,-3.8,.,-9.8,-2.2,0.0759
COc1ccc(/C(C)=C2\SC(=S)N(CCC(=O)O)C2=O)cc1,.,-14.3,-20.6,3.1*,-1.5,-1.8,0.0755
N#Cc1nc(-c2ccc(OCc3ccccc3)cc2)oc1NCCN1CCOCC1,1.28,-0.5,-98.8,0.205,-4.9,0.9,.
CC(/C=N/NC(=O)c1cc(-c2cccnc2)nc2c1c(C)nn2-c1ccccc1)=C\c1ccccc1,1.21,-15.5,-239.9,.,6.1,-5.5,?
COC(=O)c1c(S(=O)(=O)NCc2ccccc2)sc(C(=O)O)c1C,.,-3.1,-35.2,1.95,1.5,-2.4,.
C#CC(C)(CC)NC(=O)Cn1nnc(-c2cccc(C(F)(F)F)c2)n1 (stereo unspecified),-0.65,-6.4,-16.4,0.13,-4.5,-4.5,.
OC(CN1CCN(c2ccccc2)CC1)Cn1c2ccccc2c2ccccc21 (stereo unspecified),1.32,-38.1,2.0,0.0838,13.7,-6.5,.
Cc1ccc(/C=C/C(=O)NC(=S)N2CCN(C)CC2)cc1,1.75,-5.1,-11.3,.,-7.4,-12.8,.
O=C1c2oc3ccc(F)cc3c(=O)c2C(c2cccc(O)c2)N1CCCN1CCOCC1 (stereo unspecified),1.42,.,8.5,-2.26*,4.6,-4.4,0.0754
SMILES,KCC2 mod,Mdm2 ligase inh,m-calpain inh,ROMK mod,Arbovirus inh,PKD1 inh,ROMK hit retest
Nc1nn(-c2ccccc2)c(N)c1N=Nc1ccccc1,-1.23,-2.5,15.8,3.13*,-24.4,-0.8,0.0857
Cc1cccc(NNC(N)=S)c1C,0,-24.6,-10.1,0.0452,-5.7,-3.7,.
CCOC(=O)COn1c(=O)c(=O)n(O)c2ccccc21,0.33,-9.3,-4.4,0.0509,-5.4,-4.4,.
CCOC(=O)Cc1cc(=O)n2[nH]c(C(C)(C)C)cc2n1,0.685,-11.5,5.5,.,.,.,.
CS(=O)(=O)n1nc(-c2ccc(Cl)cc2)nc1N,0.197,-7.7,18.6,-0.298,-5.3,-7.4,.
O=C(NCc1ccccn1)c1ccc(Cn2c(=S)[nH]c3ccc(Br)cc3c2=O)cc1,2.02,-7.4,-89.1,0.06,-9.6,-2.8,.
S=c1[nH]nc(-c2ccccc2)n1/N=C/C=C/c1ccco1,3.8,-12.1,22.7,.,-2.1,5.0,.
Cc1c(NC(=O)/C(C#N)=C/c2ccc(-c3ccc(Cl)cc3)o2)c(=O)n(-c2ccccc2)n1C,-3,1.7,30.9,-2.61*,-0.9,-2.9,0.0801
O=S(=O)(/C(=C/c1ccc(C(F)(F)F)cc1)c1nc2ccccc2[nH]1)c1ccccc1,-0.057,10.3,-20.2,-4.27*,-36.9,9.3,0.0514*
Cc1cccc(-c2nc(CN3CCCC(C(=O)NC4CCCCC4)C3)c(C)o2)c1 (stereo unspecified),.,6.8,-6.4,-2.46*,-1.2,-1.8,0.0664*
CCc1ccc(-c2cc(-c3n[nH]c(=S)n3CC)c3ccccc3n2)cc1,2.35,-6.2,-50.6,0.714,-0.1,-2.9,.
CCCC1=NN2C(=N)/C(=C\c3ccc(SCc4ccco4)o3)C(=O)N=C2S1,.,-3.2,-30.9,-3.02*,31.9*,6.2,0.0533*
S=C(NCCc1ccccc1)N/N=C/c1ccc(Cl)cc1,0.461,-1.6,4.7,0.385,.,.,.
Cc1cc(/C=N/n2cnnc2)c(C)n1-c1cc(Cl)ccc1Cl,-0.858,-21.6,-23.3,.,-15.3,4.2,?
COCCNC(=O)CSc1cc(=O)n(C)c2cc(Cl)ccc12,-1.64,-3.6,-4.5,-9.77*,-6.0,1.2,0.0844
Cc1cc(Cl)c(S(=O)(=O)N2CCN(c3ccc(F)cc3)CC2)cc1OCC(=O)NC1CCCCC1,-0.743,-31.2,33.9,-4.3*,-6.5,3.2,0.0625*
Cc1ccc(S(=O)(=O)NCc2ccc(C(=O)NCCN(Cc3ccccc3)C(C)C)cc2)cc1,0.189,-28.4,-0.5,-0.479,-22.4,-0.6,.
S=C(NCc1cccnc1)Nc1ccc(Oc2ccc(Cl)cc2)cc1,-1.82,-9.0,7.5,.,.,.,.
CCN(CC)c1cccc(OC2=NS(=O)(=O)c3ccccc32)c1,0.0323,-5.9,-11.4,-0.122,-1.0,-7.8,.

# Screens from PubChem BioAssay.
